The term pIC50 denotes the IC50 on a negative log10 scale, so that one unit is a factor of ten. The low end stands for a large IC50, the high end for a small IC50.

In ChEMBL document CHEMBL2412970, “Synthesis and anticancer activity of 2,4-disubstituted furo[3,2-b]indole derivatives” (Eur J Med Chem, 2013) one finds IC50 data, which are given here for 35 compounds.

In one test the test system is A498. Kind of test: Cytotoxicity against human A498 cells after 48 hrs by MTT assay. Type of test: functional, cell-based. The following applies: A498, 48 h. On the technique in general: Formazan colour is commonly taken as a measure of viable cells.
A further test relates to COLO 205. Description: Cytotoxicity against human COLO205 cells after 48 hrs by MTT assay. The format is functional, cell-based. The following applies: COLO 205, 48 h. A digest of the protocol: (§1)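 Cells were treated with a range of concentrations for 48 h. Viability was read by MTT: formazan was dissolved in DMSO and absorbance read at 570 nm. Untreated or 0.1% DMSO cells served as control. Data are mean from three independent experiments. HL-60, H460 and COLO 205 were kept in RPMI-1640 with 10% FBS and penicillin/streptomycin.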

Test [1] can be described thus: Cytotoxicity against human Hep3B cells after 48 hrs by MTT assay. Type of test: functional, cell-based, Hep 3B2.
Test [2] in a line: Cytotoxicity against human H460 cells after 48 hrs by MTT assay. Type of test: functional, cell-based. The following applies: NCI-H460, 48 h. Put shortly:
as §1

A further test relates to Detroit 551. Description: Cytotoxicity against human Detroit 551 cells after 48 hrs by MTT assay. Type of test: cell-based. The following applies: Detroit 551, 48 h.
Another test deals with HL-60. Kind of test: Cytotoxicity against human HL60 cells after 48 hrs by MTT assay. Type of test: functional, cell-based. The following applies: HL-60, 48 h. A digest of the protocol: as §1

Structures are written as SMILES. pIC50: −log10 of the molar value.

For the compound `COC(=O)c1cc2c(o1)c1ccccc1n2Cc1cccc(OC)c1`, the pIC50 (in the test with A498; in the test with COLO 205; in test [1]; in test [2]; in the test on Detroit 551; in the test on HL-60) was < 4.30 throughout.

As to `OCc1cc2c(o1)c1ccccc1n2Cc1ccc(F)cc1`, the pIC50 with A498 is 6.16; in the test on COLO 205, 4.44; in test [1] it was 4.35; in test [2], 4.44; with Detroit 551, < 4.30; in the test with HL-60, < 4.30.

For the compound `Cn1c2ccccc2c2oc(CO)cc21`, the pIC50 is 5.34 with A498; < 4.30 in the test with COLO 205; < 4.30 in test [1]; 4.30 in test [2]; < 4.30 in the test with Detroit 551; < 4.30 in the test on HL-60.

With `COC(=O)c1cc2c(o1)c1ccccc1n2Cc1ccccc1OC`, the pIC50 in the test with A498 was < 4.30; in the test on COLO 205 it was 4.48; in test [1] it was 4.30; in test [2], < 4.30; in the test with Detroit 551, < 4.30; with HL-60, 4.60.

For the compound `COC(=O)c1cc2c(o1)c1ccccc1n2Cc1ccccc1Cl`, the pIC50 in the test with A498 was < 4.30; in the test with COLO 205, < 4.60; in test [1], < 4.30; in test [2], < 4.30; with Detroit 551, < 4.30; in the test with HL-60, < 4.30.

Regarding `COC(=O)c1cc2c(o1)c1ccccc1n2Cc1ccc(F)cc1`, the pIC50 (in the test with A498; in the test with COLO 205; in test [1]; in test [2]; in the test with Detroit 551; in the test with HL-60) was < 4.30 each time.

Consider `CCn1c2ccccc2c2oc(CO)cc21`, for which the pIC50 with A498 was 5.43; in the test on COLO 205, < 4.30; in test [1], < 4.30; in test [2] it was 4.30; in the test with Detroit 551, < 4.30; with HL-60, < 4.30.

Take `CCn1c2ccccc2c2oc(C(=O)O)cc21`: the pIC50 (in the test with A498; in the test on COLO 205; in test [1]; in test [2]; in the test on Detroit 551; with HL-60) was < 4.30 each time.

For the compound `O=C(O)c1cc2[nH]c3ccccc3c2o1`, the pIC50 (with A498; in the test on COLO 205; in test [1]; in test [2]; with Detroit 551; in the test with HL-60) was < 4.30 throughout.

Regarding `OCc1cc2c(o1)c1ccccc1n2Cc1ccc(Cl)cc1`, the pIC50 in the test on A498 was 6.10; in the test with COLO 205, 5.09; in test [1] it was 4.44; in test [2], 4.50; with Detroit 551 it was 4.35; in the test with HL-60 it was 4.41.

For `COC(=O)c1cc2c(o1)c1ccccc1n2Cc1ccc(OC)cc1`, the pIC50 in the test with A498 was < 4.30; in the test with COLO 205, < 4.30; in test [1] it was 4.23; in test [2] it was < 4.30; in the test on Detroit 551, < 4.30; in the test with HL-60, < 4.30.

Regarding `COC(=O)c1cc2[nH]c3ccccc3c2o1`, the pIC50 (with A498; in the test on COLO 205; in test [1]; in test [2]; with Detroit 551; in the test on HL-60) was < 4.30 each time.

With `O=C(O)c1cc2c(o1)c1ccccc1n2Cc1ccccc1`, the pIC50 (in the test with A498; with COLO 205; in test [1]; in test [2]; with Detroit 551; in the test with HL-60) was < 4.30 each time.

As to `OCc1cc2c(o1)c1ccccc1n2Cc1cccc(Cl)c1`, the pIC50 in the test with A498 was 5.96; with COLO 205 it was 4.58; in test [1], 4.53; in test [2], 4.30; in the test with Detroit 551 it was < 4.30; in the test on HL-60 it was 4.83.

Turning to `COC(=O)c1cc2c(o1)c1ccccc1n2Cc1cccc(F)c1`, the pIC50 (in the test on A498; in the test on COLO 205; in test [1]; in test [2]; with Detroit 551; in the test on HL-60) was < 4.30 throughout.

As to `COc1cccc(Cn2c3ccccc3c3oc(CO)cc32)c1`, the pIC50 in the test on A498 was 6.48; in the test with COLO 205 it was 4.50; in test [1] it was 4.50; in test [2] it was 4.28; with Detroit 551 it was < 4.30; in the test on HL-60, 4.45.

In the case of `COC(=O)c1cc2c(o1)c1ccccc1n2Cc1ccc(C(=O)OC)s1`, the pIC50 (with A498; with COLO 205; in test [1]; in test [2]; in the test with Detroit 551; in the test on HL-60) was < 4.30 in each case.

Turning to `OCc1cc2c(o1)c1ccccc1n2Cc1ccc2c(c1)OCO2`, the pIC50 was 6.57 in the test on A498; < 4.30 with COLO 205; < 4.30 in test [1]; < 4.30 in test [2]; < 4.30 in the test with Detroit 551; < 4.30 with HL-60.

As to `OCc1cc2[nH]c3ccccc3c2o1`, the negative-log IC50 (pIC50) in the test on A498 is 4.66; in the test with COLO 205, < 4.30; in test [1] it was < 4.30; in test [2], < 4.30; in the test with Detroit 551 it was < 4.30; with HL-60 it was < 4.30.

In the case of `COC(=O)c1cc2c(o1)c1ccccc1n2Cc1ccccc1F`, the pIC50 (in the test on A498; in the test with COLO 205; in test [1]; in test [2]; in the test on Detroit 551; with HL-60) was < 4.30 in each case.

Consider `OCc1cc2c(o1)c1ccccc1n2Cc1ccc(CO)s1`, for which the pIC50 is 6.16 in the test with A498; < 4.30 in the test with COLO 205; < 4.30 in test [1]; < 4.30 in test [2]; < 4.30 with Detroit 551; < 4.30 with HL-60.

For the compound `OCc1cccc(Cn2c3ccccc3c3oc(CO)cc32)c1`, the pIC50 was 6.43 in the test with A498; < 4.30 with COLO 205; 4.30 in test [1]; < 4.30 in test [2]; < 4.30 in the test on Detroit 551; < 4.30 in the test on HL-60.

Consider `OCc1ccc(-c2nn(Cc3ccccc3)c3ccccc23)o1`, for which, in the test on A498, the pIC50 is 6.43.

For the compound `OCc1cc2c(o1)c1ccccc1n2Cc1ccccc1Cl`, the pIC50 in the test with A498 was 5.26; in the test with COLO 205, 4.57; in test [1] it was 4.37; in test [2], 4.52; in the test with Detroit 551, < 4.30; in the test with HL-60, 4.77.

As for `COC(=O)c1cc2c(o1)c1ccccc1n2Cc1ccc2c(c1)OCO2`, the pIC50 (in the test on A498; in the test with COLO 205; in test [1]; in test [2]; in the test with Detroit 551; in the test on HL-60) was < 4.30 throughout.

`COC(=O)c1ccc(Cn2c3ccccc3c3oc(C(=O)OC)cc32)cc1`: the pIC50 (with A498; in the test on COLO 205; in test [1]; in test [2]; in the test with Detroit 551; in the test on HL-60) was < 4.30 in each case.

For `COc1ccccc1Cn1c2ccccc2c2oc(CO)cc21`, the pIC50 in the test on A498 is 5.37; in the test with COLO 205, 4.55; in test [1], 4.61; in test [2], 4.51; with Detroit 551, 4.22; in the test with HL-60, 4.88.

For `COC(=O)c1cc2c(o1)c1ccccc1n2Cc1ccc(Cl)cc1`, the pIC50 (in the test with A498; in the test on COLO 205; in test [1]; in test [2]; in the test with Detroit 551; in the test on HL-60) was < 4.30 in each case.

Consider `COC(=O)c1ccc(Cn2c3ccccc3c3oc(C(=O)OC)cc32)o1`, for which the pIC50 in the test on A498 was < 4.30; in the test with COLO 205 it was < 4.30; in test [1], < 4.30; in test [2], < 4.30; with Detroit 551, < 4.30; in the test on HL-60, 4.30.

As to `COC(=O)c1cccc(Cn2c3ccccc3c3oc(C(=O)OC)cc32)c1`, the pIC50 is < 4.30 in the test with A498; < 4.30 with COLO 205; 4.30 in test [1]; < 4.30 in test [2]; < 4.30 in the test with Detroit 551; 4.78 with HL-60.

Turning to `COC(=O)c1cc2c(o1)c1ccccc1n2Cc1ccccc1`, the pIC50 (with A498; in the test on COLO 205; in test [1]; in test [2]; in the test with Detroit 551; in the test on HL-60) was < 4.30 throughout.

On to `COc1ccc(Cn2c3ccccc3c3oc(CO)cc32)cc1`, for which the pIC50 was 6.44 with A498; 4.53 with COLO 205; 4.34 in test [1]; 4.37 in test [2]; < 4.30 in the test on Detroit 551; 4.26 with HL-60.

In the case of `CCn1c2ccccc2c2oc(C(=O)OC)cc21`, the pIC50 (in the test on A498; in the test with COLO 205; in test [1]; in test [2]; in the test with Detroit 551; with HL-60) was < 4.30 in each case.

In the case of `OCc1cc2c(o1)c1ccccc1n2Cc1ccccc1F`, the pIC50 in the test with A498 was 6.37; with COLO 205, 4.39; in test [1], 4.30; in test [2], < 4.30; in the test on Detroit 551, < 4.30; in the test on HL-60, < 4.30.

Turning to `Cn1c2ccccc2c2oc(C(=O)O)cc21`, the pIC50 (in the test with A498; in the test on COLO 205; in test [1]; in test [2]; with Detroit 551; in the test with HL-60) was < 4.30 each time.
